What all share (format): functional
In one test the test system is NCI-H460. The test can be described thus: Growth inhibition of human NCI-H460 cells at 10 uM after 48 hrs by SRB assay relative to control. The settings on record: NCI-H460, 48 h, read-out: GI. The gist of the method:
(§1)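 Screened at the National Cancer Institute by the standard NCI protocol using the sulforhodamine B assay, which measures cellular protein. Single dose of 10 µM. Result is percent growth inhibition; values above 100% mean cell number fell below the initial population. Values are the average of duplicates.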
Background: In SRB staining, fixed cells bind dye roughly in proportion to their protein.

The test system of a further test is CCRF-CEM. Put plainly: Growth inhibition of human CCRF-CEM cells at 10 uM after 48 hrs by SRB assay relative to control. Particulars: read-out: GI. The gist of the method: as §1
A further test concerns NCI-H23. The test can be described thus: Growth inhibition of human NCI-H23 cells at 10 uM after 48 hrs by SRB assay relative to control. The settings on record: NCI-H23, 48 h, read-out: GI. The gist of the method: as §1
The test system of another test is SF-268. The test can be described thus: Growth inhibition of human SF268 cells at 10 uM after 48 hrs by SRB assay relative to control. The settings on record: SF-268, 48 h, read-out: GI. In outline: as §1
The test system of another test is ACHN. The test can be described thus: Growth inhibition of human ACHN cells at 10 uM after 48 hrs by SRB assay relative to control. The settings on record: read-out: GI. In outline: as §1
The subject of another test is DU-145. Put plainly: Growth inhibition of human DU145 cells at 10 uM after 48 hrs by SRB assay relative to control. Particulars: DU-145, 48 h, read-out: GI. The gist of the method: as §1
For a further test, the system named is NCI-H226. The test can be described thus: Growth inhibition of human NCI-H226 cells at 10 uM after 48 hrs by SRB assay relative to control. The settings on record: NCI-H226, 48 h, read-out: GI. In outline:
as §1

In another test the test system is LOX IMVI. The test can be described thus: Growth inhibition of human LOXIMVI cells at 10 uM after 48 hrs by SRB assay relative to control. Particulars: read-out: GI. In outline:
as §1

In a further test the test system is MCF7. Put plainly: Growth inhibition of human MCF7 cells at 10 uM after 48 hrs by SRB assay relative to control. The settings on record: MCF7, 48 h, read-out: GI. The gist of the method: as §1
The subject of a further test is OVCAR-5. The test can be described thus: Growth inhibition of human OVCAR5 cells at 10 uM after 48 hrs by SRB assay relative to control. Particulars: OVCAR-5, 48 h, read-out: GI. The gist of the method: as §1
The subject of a further test is SK-MEL-28. Put plainly: Growth inhibition of human SK-MEL-28 cells at 10 uM after 48 hrs by SRB assay relative to control. Particulars: SK-MEL-28, 48 h, read-out: GI. The gist of the method: as §1
The subject of a further test is OVCAR-8. The test can be described thus: Growth inhibition of human OVCAR8 cells at 10 uM after 48 hrs by SRB assay relative to control. The settings on record: OVCAR-8, 48 h, read-out: GI. The gist of the method: as §1
The next test relates to RPMI-8226. Put plainly: Growth inhibition of human RPMI8226 cells at 10 uM after 48 hrs by SRB assay relative to control. Particulars: RPMI-8226, 48 h, read-out: GI. In outline:
as §1

The next test concerns KM12. The test can be described thus: Growth inhibition of human KM12 cells at 10 uM after 48 hrs by SRB assay relative to control. The settings on record: KM12, 48 h, read-out: GI. In outline: as §1
For a further test, the system named is UACC-257. Put plainly: Growth inhibition of human UACC257 cells at 10 uM after 48 hrs by SRB assay relative to control. Particulars: UACC-257, 48 h, read-out: GI. The gist of the method:
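NCI screen against its human cancer cell line panel by the standard NCI protocol, SRB protein stain. Single dose of 10 μM. Percent growth inhibition versus control; values above 100% mean the cell population fell below the starting number. Each value is the mean of duplicates.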

The test system of the next test is RXF 393. Put plainly: Growth inhibition of human RXF393 cells at 10 uM after 48 hrs by SRB assay relative to control. Particulars: RXF 393, 48 h, read-out: GI. The gist of the method:
as §1

The next test deals with CAKI-1. Put plainly: Growth inhibition of human Caki1 cells at 10 uM after 48 hrs by SRB assay relative to control. Particulars: CAKI-1, 48 h, read-out: GI. In outline:
as §1

The next test relates to IGROV-1. The test can be described thus: Growth inhibition of human IGROV1 cells at 10 uM after 48 hrs by SRB assay relative to control. Particulars: IGROV-1, 48 h, read-out: GI. The gist of the method:
as §1

For a further test, the system named is HCT-15. The test can be described thus: Growth inhibition of human HCT15 cells at 10 uM after 48 hrs by SRB assay relative to control. Particulars: HCT-15, 48 h, read-out: GI. The gist of the method:
as §1

Another test relates to SF-295. Put plainly: Growth inhibition of human SF295 cells at 10 uM after 48 hrs by SRB assay relative to control. The settings on record: SF-295, 48 h, read-out: GI. In outline:
as §1

The next test deals with NCI-H322M. The test can be described thus: Growth inhibition of human NCI-H322M cells at 10 uM after 48 hrs by SRB assay relative to control. The settings on record: read-out: GI. The gist of the method:
as §1

Take `Cc1ccc(NC(=O)c2ccc(CN3CCN(C)CC3)cc2)cc1Nc1nccc(-c2cccnc2)n1` [IMATINIB]: the inhibition of growth at 10 µM in the test on NCI-H460 was 3.2%; with CCRF-CEM, 6.6%; in the test on NCI-H23, 17.1%; with SF-268, -3.8%; with ACHN it was -1%; with DU-145, 14.4%. The inhibition of growth at 10 µM in the test on NCI-H226 was 10.6%; with LOX IMVI, 11.6%; in the test with MCF7, 8.1%; in the test on OVCAR-5, -22.8%; in the test with SK-MEL-28, -9.4%; with OVCAR-8 it was 8.4%. Moreover, the inhibition of growth at 10 µM with RPMI-8226 is 12.6%; in the test on KM12, -6.7%; in the test on UACC-257, 2.8%; in the test with RXF 393, 5.7%; in the test on CAKI-1, -0.2%; in the test on IGROV-1, -18.6%. Further, the inhibition of growth at 10 µM in the test on HCT-15 came out at 11.5%; in the test with SF-295, 15.1%.

Turning to `COc1cccc(C(=O)Nc2cccc(-c3cc(=O)c4c(O)c(OC)c(OC)cc4o3)c2)c1`, the inhibition of growth at 10 µM in the test on NCI-H460 is 45.6%; with CCRF-CEM it was 50.5%; with NCI-H23, 32.6%; in the test on SF-268, 29.8%; in the test with NCI-H322M it was 30.9%; with ACHN, 35.5%. The inhibition of growth at 10 µM in the test on DU-145 stood at 36.7%; with NCI-H226, 36.3%; in the test with LOX IMVI it was 57.6%; with MCF7 it was 34.9%; with OVCAR-5, 9.51%; with SK-MEL-28 it was 22.5%. The inhibition of growth at 10 µM with OVCAR-8 was 50.7%; in the test with RPMI-8226 it was 74.2%; in the test with KM12, 43.7%; in the test with UACC-257, 25.9%; with RXF 393 it was 1.37%; with CAKI-1, 23.8%. Besides, the inhibition of growth at 10 µM in the test with IGROV-1 amounted to 25.7%; with HCT-15, 58.4%; in the test with SF-295, 33.1%.

In the case of `COc1cccc(NC(=O)c2cccc(-c3cc(=O)c4c(OC)c(OC)c(OC)cc4o3)c2)c1`, the inhibition of growth at 10 µM was found to be 39.9% in the test with NCI-H460; 59.5% in the test with CCRF-CEM; 36.9% in the test with NCI-H23; 36.9% with SF-268; 19.9% with NCI-H322M; 37.5% in the test with ACHN. The inhibition of growth at 10 µM with DU-145 turned out to be 28.2%; in the test with NCI-H226 it was 36.7%; in the test with LOX IMVI it was 50.1%; in the test with MCF7, 12.3%; in the test with OVCAR-5, 9.93%; with SK-MEL-28 it was 26.6%. In addition, the inhibition of growth at 10 µM with OVCAR-8 came to 53%; with RPMI-8226, 83%; in the test on KM12 it was 46.3%; with UACC-257, 7.62%; with RXF 393 it was 52.1%; with CAKI-1, 25.3%. Besides, the inhibition of growth at 10 µM with IGROV-1 amounted to 46.7%; in the test on HCT-15, 45.3%; in the test with SF-295 it was 29.2%.

In the case of `COc1cc2oc(-c3cccc(NC(=O)c4ccccc4)c3)cc(=O)c2c(OC)c1OC`, the inhibition of growth at 10 µM in the test on NCI-H460 was determined as 21.3%; in the test on CCRF-CEM, 54.3%; in the test with NCI-H23, 27.1%; with SF-268, 27.7%; in the test with NCI-H322M it was 16.2%; in the test on ACHN, 38.4%. Further, the inhibition of growth at 10 µM is 14.5% in the test on DU-145; 18.6% in the test on NCI-H226; 38.3% with LOX IMVI; 22.7% in the test on MCF7; -0.09% with OVCAR-5; 26.8% in the test on SK-MEL-28. Also, the inhibition of growth at 10 µM in the test with OVCAR-8 amounted to 39%; in the test on RPMI-8226, 73.4%; in the test on KM12 it was 35.6%; with UACC-257, 0.33%; in the test with RXF 393, 25.6%; with CAKI-1 it was 12.8%. In addition, the inhibition of growth at 10 µM is 21.6% with IGROV-1, 34.8% with HCT-15 and 22.2% in the test on SF-295.

For `COc1cc2oc(-c3cccc(C(=O)Nc4ccc5c(c4)OCO5)c3)cc(=O)c2c(O)c1OC`, the inhibition of growth at 10 µM with NCI-H460 was 45.7%; with CCRF-CEM, 2.77%; in the test with NCI-H23, 27.3%; in the test with SF-268, 41.3%; in the test on NCI-H322M, 19%; in the test with ACHN, 24.8%. The inhibition of growth at 10 µM in the test with DU-145 came to 19.6%; in the test with NCI-H226, 21.5%; with LOX IMVI it was 11.8%; in the test on MCF7, 8.35%; in the test on OVCAR-5, 11.1%; with SK-MEL-28, 10.2%. The inhibition of growth at 10 µM in the test with OVCAR-8 was 69.4%; in the test on RPMI-8226 it was 20.2%; with KM12, 29.4%; with UACC-257, 21.8%; in the test on RXF 393, 18.5%; in the test on CAKI-1, 23.1%. Moreover, the inhibition of growth at 10 µM in the test on IGROV-1 amounted to 18.4%; in the test with HCT-15, 6.45%; in the test on SF-295 it was 7.93%.

As to `COc1cccc(C(=O)Nc2cccc(-c3cc(=O)c4c(OC)c(OC)c(OC)cc4o3)c2)c1`, the inhibition of growth at 10 µM in the test with CCRF-CEM was 56.1%; in the test with NCI-H23 it was 33.9%; in the test with SF-268, 42.6%; in the test on NCI-H322M, 27.1%; with ACHN it was 42.1%; with DU-145 it was 32.6%. Also, the inhibition of growth at 10 µM in the test on NCI-H226 worked out at 28%; with LOX IMVI, 42.6%; in the test on MCF7, 21.3%; in the test with OVCAR-5, 10.4%; with SK-MEL-28 it was 27%; in the test on OVCAR-8 it was 47.7%. The inhibition of growth at 10 µM in the test on RPMI-8226 was 83.2%; with KM12, 53.9%; in the test on UACC-257, 3.66%; with RXF 393 it was 28.9%; with CAKI-1, 18.1%; in the test on IGROV-1, 42.6%. Further, the inhibition of growth at 10 µM in the test on HCT-15 was found to be 46.6%; in the test on SF-295, 42.7%.

(Values after ChEMBL document CHEMBL4325889, “Natural products hybrids: 3,5,4'-Trimethoxystilbene-5,6,7-trimethoxyflavone chimeric analogs as potential cytotoxic agents against diverse human cancer cells” (Eur J Med Chem, 2019).)
